Results from different studies.
Histone acetyltransferase KAT6B: Histone acetyltransferase KAT6B (Homo sapiens, UniProt Q8WYB5)
PIK3CB: Phosphatidylinositol 4,5-bisphosphate 3-kinase catalytic subunit beta isoform (PIK3CB, Homo sapiens, UniProt P42338)
Trpm7: Transient receptor potential cation channel subfamily M member 7 (Trpm7, Mus musculus, UniProt Q923J1)
DNA polymerase catalytic subunit: DNA polymerase catalytic subunit (Human cytomegalovirus, UniProt P08546)
PIK3CA: Phosphatidylinositol 4,5-bisphosphate 3-kinase catalytic subunit alpha isoform (PIK3CA, Homo sapiens, UniProt P42336)
KDR: Vascular endothelial growth factor receptor 2 (KDR, Homo sapiens, UniProt P35968)
NOX5: NADPH oxidase 5 (NOX5, Homo sapiens, UniProt Q96PH1)

SMILES	target	assay	setting	IC50
CNC(=O)c1cnc(Nc2ccccc2C)c(NC(=O)c2cc(F)cc(C(F)(F)F)c2)c1	Phosphatidylinositol 4,5-bisphosphate 3-kinase catalytic subunit alpha isoform (PIK3CA, Homo sapiens, UniProt P42336, H1047R)	enzyme activity, inhibitor	with preincubation	334 nM
CCOc1cccc(-c2cccc(Cl)c2)c1S(=O)(=O)NC(=O)c1cc2c(C)cc(OC)cc2o1	Histone acetyltransferase KAT6B	enzyme activity, inhibitor, TR-FRET		25 nM
COc1cc2ncnc(N(C)c3ccc4c(c3)/C(=C/c3cccc(Cl)c3)C(=O)N4C)c2cc1OC	PIK3CB	enzyme activity, inhibitor, ADP detection		103 nM
N#Cc1ccc(COC[C@H]2O[C@@H](n3c(NCc4ccc(Cl)c(Cl)c4)nc4c(N)ncnc43)[C@H](O)[C@@H]2O)cc1	Trpm7	calcium signal		300 nM
Cc1nc(Nc2ccc3c(c2)C(C)(C)C(=O)N3)c2ccccc2n1	PIK3CB	enzyme activity, inhibitor, ADP detection		153 nM
COc1cnc2c(cc(C(=O)NCc3ccc(Cl)cc3)c(=O)n2CC(=O)N2CC(C)(F)C2)n1	DNA polymerase catalytic subunit	enzyme activity, inhibitor		954 nM
COc1cc(C)c2cc(C(=O)NS(=O)(=O)c3cccc4ccc(C)nc34)oc2c1	Histone acetyltransferase KAT6B	enzyme activity, inhibitor, TR-FRET		22 nM
Cc1nc(Nc2ccc3c(c2)/C(=C/c2ccccc2C)C(=O)N3)c2ccccc2n1	PIK3CA	enzyme activity, inhibitor, ADP detection		45.5 nM
CC(=NNC(N)=S)c1ccc(Nc2nnc(-c3ccc(Cl)cc3)c3ccccc23)cc1	KDR	cell-free assay, inhibitor		375 nM
c1ccc2c(c1)CCC[C@H]2Nc1nc2ccccc2[nH]1	Trpm7	calcium signal		1130 nM
CCOc1cccc(-c2ccccc2)c1S(=O)(=O)NC(=O)c1cc2c(C)cc(OC)cc2o1	Histone acetyltransferase KAT6B	enzyme activity, inhibitor, TR-FRET		51 nM
O=c1oc(-c2ccco2)nc2ccccc12	Cathepsin G (CTSG, Homo sapiens, UniProt P08311)	enzyme activity, inhibitor, absorbance	pH 7.4	840 nM
COc1ccc2[nH]c(C(=O)Nc3nc(CC(=O)O)cs3)cc2c1	KDR	enzyme activity, inhibitor, ELISA		921 nM
Cc1nc(Nc2ccc3c(c2)/C(=C/c2ccccc2Cl)C(=O)N3)c2ccccc2n1	PIK3CA	enzyme activity, inhibitor, ADP detection		27.7 nM
COc1cc(C)c2cc(C(=O)NS(=O)(=O)c3ccc(-c4ccccc4)cc3)oc2c1	Histone acetyltransferase KAT6B	enzyme activity, inhibitor, TR-FRET		161 nM
C[C@H]1COC2=C1C(=O)C(=O)c1c2ccc2c1CCCC2(C)C	NOX5	enzyme activity, inhibitor		4300 nM
CNCCN1CCN(c2cnc3c(cc(C(=O)NCc4ccc(Cl)cc4)c(=O)n3CC(=O)N3CC(C)(F)C3)n2)C1=O	DNA polymerase catalytic subunit	enzyme activity, inhibitor		571 nM
Cc1cc(Br)cc2oc(C(=O)NS(=O)(=O)c3ccccc3-c3ccccc3)cc12	Histone acetyltransferase KAT6B	enzyme activity, inhibitor, TR-FRET		150 nM
Cc1nc(N(Cc2ccccc2)c2ccc3c(c2)/C(=C/c2ccccc2)C(=O)N3Cc2ccccc2)c2ccccc2n1 (mixture of isomers)	PIK3CA	enzyme activity, inhibitor, ADP detection		9.11 nM
CC(=NNC(=O)c1ccncc1)c1ccc(Nc2nnc(-c3ccc(Cl)cc3)c3ccccc23)cc1	KDR	cell-free assay, inhibitor		148 nM
CN(C)C(=O)CN1CCN(c2cnc3c(cc(C(=O)NCc4ccc(Cl)cc4)c(=O)n3CC(=O)N3CC(C)(F)C3)n2)C1=O	DNA polymerase catalytic subunit	enzyme activity, inhibitor		328 nM
Cc1nc(N(C)c2ccc3c(c2)/C(=C/c2ccccc2Cl)C(=O)N3C)c2ccccc2n1	PIK3CB	enzyme activity, inhibitor, ADP detection		117 nM
Cc1coc2c1C(=O)C(=O)c1c-2ccc2c(C)cccc12	NOX5	enzyme activity, inhibitor		3900 nM
COc1cc2ncnc(Nc3ccc4c(c3)/C(=C/c3cccc(Cl)c3)C(=O)N4C)c2cc1OC	PIK3CA	enzyme activity, inhibitor, ADP detection		121 nM
CCCOc1ccc2cc(C(=O)NS(=O)(=O)c3ccccc3-c3ccccc3)oc2c1	Histone acetyltransferase KAT6B	enzyme activity, inhibitor, TR-FRET		12200 nM
Cc1nc(Nc2ccc3c(c2)C(C)(C)C(=O)N3C)c2ccccc2n1	PIK3CA	enzyme activity, inhibitor, ADP detection		164 nM
COc1cc(C)c2cc(C(=O)NS(=O)(=O)c3ccccc3OC)oc2c1	Histone acetyltransferase KAT6B	enzyme activity, inhibitor, TR-FRET		68 nM
